Assay results: ChEMBL document CHEMBL4152188, “Design, synthesis and biological evaluation of C(4) substituted monobactams as antibacterial agents against multidrug-resistant Gram-negative bacteria” (Eur J Med Chem, 2018)
≈ marks a conversion by molar mass, not a printed value.

Key:
Type in all cases: functional
Klebsiella pneumoniae [1] = test: Antibacterial activity against KPC-2 producing Klebsiella pneumoniae isolate 209735 after 18 hrs in presence of BPL by CLSI broth microdilution method; details: isolate 209735, 18 h
Summary of the method: (§1)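 CLSI broth microdilution against clinical isolates (ESBL E. coli, KPC-2 MDR K. pneumoniae, IMP-4 MDR P. aeruginosa; five per species). Iron limitation: Mueller-Hinton broth supplemented with 16 mg/liter 2,2'-bipyridyl to complex iron and induce iron uptake systems. Read-out: MIC.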

Pseudomonas aeruginosa [2] = test: Antibacterial activity against IMP-4 producing Pseudomonas aeruginosa isolate 208247 after 18 hrs in presence of BPL by CLSI broth microdilution method; details: isolate 208247, 18 h; summary of the method: as §1
Klebsiella pneumoniae [3] = test: Antibacterial activity against KPC-2 producing Klebsiella pneumoniae isolate 212232 after 18 hrs in presence of BPL by CLSI broth microdilution method; details: isolate 212232, 18 h; summary of the method: as §1
Pseudomonas aeruginosa [4] = test: Antibacterial activity against IMP-4 producing Pseudomonas aeruginosa isolate 209321 after 18 hrs in presence of BPL by CLSI broth microdilution method; details: isolate 209321, 18 h; summary of the method: as §1
Klebsiella pneumoniae [5] = test: Antibacterial activity against KPC-2 producing Klebsiella pneumoniae isolate 212232 after 18 hrs by CLSI broth microdilution method; details: isolate 212232, 18 h
Escherichia coli [6] = test: Antibacterial activity against extended-spectrum beta-lactamase producing Escherichia coli isolate 212648 after 18 hrs in presence of BPL by CLSI broth microdilution method; details: isolate 212648, 18 h; summary of the method: as §1
Escherichia coli [7] = test: Antibacterial activity against extended-spectrum beta-lactamase producing Escherichia coli isolate 208687 after 18 hrs by CLSI broth microdilution method; details: isolate 208687, 18 h
Pseudomonas aeruginosa [8] = test: Antibacterial activity against IMP-4 producing Pseudomonas aeruginosa isolate 208247 after 18 hrs by CLSI broth microdilution method; details: isolate 208247, 18 h
Klebsiella pneumoniae [9] = test: Antibacterial activity against KPC-2 producing Klebsiella pneumoniae isolate 212423 after 18 hrs by CLSI broth microdilution method; details: isolate 212423, 18 h
Escherichia coli [10] = test: Antibacterial activity against extended-spectrum beta-lactamase producing Escherichia coli isolate 209285 after 18 hrs in presence of BPL by CLSI broth microdilution method; details: isolate 209285, 18 h; summary of the method: as §1
Pseudomonas aeruginosa [11] = test: Antibacterial activity against IMP-4 producing Pseudomonas aeruginosa isolate 212886 after 18 hrs by CLSI broth microdilution method; details: isolate 212886, 18 h
Klebsiella pneumoniae [12] = test: Antibacterial activity against KPC-2 producing Klebsiella pneumoniae isolate 212423 after 18 hrs in presence of BPL by CLSI broth microdilution method; details: isolate 212423, 18 h; summary of the method: as §1
Escherichia coli [13] = test: Antibacterial activity against extended-spectrum beta-lactamase producing Escherichia coli isolate 209285 after 18 hrs by CLSI broth microdilution method; details: isolate 209285, 18 h
Pseudomonas aeruginosa [14] = test: Antibacterial activity against IMP-4 producing Pseudomonas aeruginosa isolate 207272 after 18 hrs in presence of BPL by CLSI broth microdilution method; details: isolate 207272, 18 h; summary of the method: as §1
Pseudomonas aeruginosa [15] = test: Selectivity index, ratio of MIC for against IMP-4 producing Pseudomonas aeruginosa isolate 209321 to MIC for against IMP-4 producing Pseudomonas aeruginosa isolate 209321 in presence of BPL
Klebsiella pneumoniae [16] = test: Antibacterial activity against KPC-2 producing Klebsiella pneumoniae isolate 212229 after 18 hrs by CLSI broth microdilution method; details: isolate 212229, 18 h
Pseudomonas aeruginosa [17] = test: Selectivity index, ratio of MIC for against IMP-4 producing Pseudomonas aeruginosa isolate 209471 to MIC for against IMP-4 producing Pseudomonas aeruginosa isolate 209471 in presence of BPL
Escherichia coli [18] = test: Antibacterial activity against Escherichia coli isolate 210737 after 18 hrs by CLSI broth microdilution method; details: isolate 210737, 18 h
Pseudomonas aeruginosa [19] = test: Selectivity index, ratio of MIC for against IMP-4 producing Pseudomonas aeruginosa isolate 207272 to MIC for against IMP-4 producing Pseudomonas aeruginosa isolate 207272 in presence of BPL
Escherichia coli [20] = test: Selectivity index, ratio of MIC for against extended-spectrum beta-lactamase producing Escherichia coli isolate 208687 to MIC for extended-spectrum beta-lactamase producing Escherichia coli isolate 208687 in presence of BPL
Klebsiella pneumoniae [21] = test: Antibacterial activity against KPC-2 producing Klebsiella pneumoniae isolate 209632 after 18 hrs in presence of BPL by CLSI broth microdilution method; details: isolate 209632, 18 h; summary of the method: as §1
Pseudomonas aeruginosa [22] = test: Antibacterial activity against IMP-4 producing Pseudomonas aeruginosa isolate 212886 after 18 hrs in presence of BPL by CLSI broth microdilution method; details: isolate 212886, 18 h; summary of the method: as §1
Escherichia coli [23] = test: Antibacterial activity against extended-spectrum beta-lactamase producing Escherichia coli isolate 212648 after 18 hrs by CLSI broth microdilution method; details: isolate 212648, 18 h
Klebsiella pneumoniae [24] = test: Selectivity index, ratio of MIC for against KPC-2 producing Klebsiella pneumoniae isolate 209632 to MIC for against KPC-2 producing Klebsiella pneumoniae isolate 209632 in presence of BPL
Klebsiella pneumoniae [25] = test: Selectivity index, ratio of MIC for against KPC-2 producing Klebsiella pneumoniae isolate 209735 to MIC for against KPC-2 producing Klebsiella pneumoniae isolate 209735 in presence of BPL
Pseudomonas aeruginosa [26] = test: Antibacterial activity against IMP-4 producing Pseudomonas aeruginosa isolate 209471 after 18 hrs in presence of BPL by CLSI broth microdilution method; details: isolate 209471, 18 h; summary of the method: as §1
Klebsiella pneumoniae [27] = test: Selectivity index, ratio of MIC for against KPC-2 producing Klebsiella pneumoniae isolate 212229 to MIC for against KPC-2 producing Klebsiella pneumoniae isolate 212229 in presence of BPL
Klebsiella pneumoniae [28] = test: Antibacterial activity against KPC-2 producing Klebsiella pneumoniae isolate 209632 after 18 hrs by CLSI broth microdilution method; details: isolate 209632, 18 h
Pseudomonas aeruginosa [29] = test: Antibacterial activity against IMP-4 producing Pseudomonas aeruginosa isolate 209471 after 18 hrs by CLSI broth microdilution method; details: isolate 209471, 18 h
Klebsiella pneumoniae [30] = test: Antibacterial activity against KPC-2 producing Klebsiella pneumoniae isolate 209735 after 18 hrs by CLSI broth microdilution method; details: isolate 209735, 18 h
Pseudomonas aeruginosa [31] = test: Antibacterial activity against IMP-4 producing Pseudomonas aeruginosa isolate 209321 after 18 hrs by CLSI broth microdilution method; details: isolate 209321, 18 h
Escherichia coli [32] = test: Antibacterial activity against extended-spectrum beta-lactamase producing Escherichia coli isolate 106342 after 18 hrs in presence of BPL by CLSI broth microdilution method; details: isolate 106342, 18 h; summary of the method: as §1
Klebsiella pneumoniae [33] = test: Selectivity index, ratio of MIC for against KPC-2 producing Klebsiella pneumoniae isolate 212232 to MIC for against KPC-2 producing Klebsiella pneumoniae isolate 212232 in presence of BPL
Escherichia coli [34] = test: Selectivity index, ratio of MIC for against extended-spectrum beta-lactamase producing Escherichia coli isolate 106342 to MIC for extended-spectrum beta-lactamase producing Escherichia coli isolate 106342 in presence of BPL
Escherichia coli [35] = test: Antibacterial activity against extended-spectrum beta-lactamase producing Escherichia coli isolate 208687 after 18 hrs in presence of BPL by CLSI broth microdilution method; details: isolate 208687, 18 h; summary of the method: as §1
Pseudomonas aeruginosa [36] = test: Antibacterial activity against IMP-4 producing Pseudomonas aeruginosa isolate 207272 after 18 hrs by CLSI broth microdilution method; details: isolate 207272, 18 h
Escherichia coli [37] = test: Selectivity index, ratio of MIC for against extended-spectrum beta-lactamase producing Escherichia coli isolate 209285 to MIC for extended-spectrum beta-lactamase producing Escherichia coli isolate 209285 in presence of BPL
Pseudomonas aeruginosa [38] = test: Selectivity index, ratio of MIC for against IMP-4 producing Pseudomonas aeruginosa isolate 208247 to MIC for against IMP-4 producing Pseudomonas aeruginosa isolate 208247 in presence of BPL
Pseudomonas aeruginosa [39] = test: Selectivity index, ratio of MIC for against IMP-4 producing Pseudomonas aeruginosa isolate 212886 to MIC for against IMP-4 producing Pseudomonas aeruginosa isolate 212886 in presence of BPL
Klebsiella pneumoniae [40] = test: Selectivity index, ratio of MIC for against KPC-2 producing Klebsiella pneumoniae isolate 212423 to MIC for against KPC-2 producing Klebsiella pneumoniae isolate 212423 in presence of BPL
Escherichia coli [41] = test: Selectivity index, ratio of MIC for against extended-spectrum beta-lactamase producing Escherichia coli isolate 212648 to MIC for extended-spectrum beta-lactamase producing Escherichia coli isolate 212648 in presence of BPL
Klebsiella pneumoniae [42] = test: Antibacterial activity against KPC-2 producing Klebsiella pneumoniae isolate 212229 after 18 hrs in presence of BPL by CLSI broth microdilution method; details: isolate 212229, 18 h; summary of the method: as §1
Escherichia coli [43] = test: Antibacterial activity against extended-spectrum beta-lactamase producing Escherichia coli isolate 106342 after 18 hrs by CLSI broth microdilution method; details: isolate 106342, 18 h
Escherichia coli [44] = test: Selectivity index, ratio of MIC for against Escherichia coli isolate 210737 to MIC for Escherichia coli isolate 210737 in presence of BPL
Escherichia coli [45] = test: Antibacterial activity against Escherichia coli isolate 210737 after 18 hrs in presence of BPL by CLSI broth microdilution method; details: isolate 210737, 18 h; summary of the method: as §1

How did the MIC (Klebsiella pneumoniae [1]) turn out when `CC(C)C(O/N=C(\C(=O)N[C@@H]1C(=O)N(S(=O)(=O)O)[C@@H]1COS(=O)(=O)O)c1csc(N)n1)c1cc(=O)c(O)cn1O` (stereo not given in full) was run?
Its MIC is 0.25 µg/mL.

What about the MIC (Pseudomonas aeruginosa [2]) of the same compound?
Its MIC is 32 µg/mL.

And the MIC (Klebsiella pneumoniae [3])?
Its MIC is 0.125 µg/mL.

And the MIC (Pseudomonas aeruginosa [4])?
The MIC was 32 µg/mL.

And the MIC (Klebsiella pneumoniae [5])?
The MIC was 2 µg/mL (≈ 3.19 µM).

What about the MIC (Escherichia coli [6]) of the same compound?
Its MIC is 2 µg/mL.

What about the MIC (Escherichia coli [7]) of the same compound?
Its MIC is 8 µg/mL (≈ 12.8 µM).

And the MIC (Pseudomonas aeruginosa [8])?
Its MIC is 32 µg/mL (≈ 51.1 µM).

What about the MIC (Klebsiella pneumoniae [9]) of the same compound?
The MIC was 2 µg/mL (≈ 3.19 µM).

And the MIC (Escherichia coli [10])?
The MIC was 4 µg/mL.

And the MIC (Pseudomonas aeruginosa [11])?
Its MIC is greater than 64 µg/mL.

What about the MIC (Klebsiella pneumoniae [12]) of the same compound?
Its MIC is 0.5 µg/mL.

What about the MIC (Escherichia coli [13]) of the same compound?
Its MIC is 8 µg/mL (≈ 12.8 µM).

What about the MIC (Pseudomonas aeruginosa [14]) of the same compound?
Its MIC is 32 µg/mL.

And the “Selectivity Index” value (Pseudomonas aeruginosa [15])?
Its value is 1.

And the MIC (Klebsiella pneumoniae [16])?
Its MIC is 1 µg/mL (≈ 1.6 µM).

And the “Selectivity Index” value (Pseudomonas aeruginosa [17])?
Its value is 1.

And the MIC (Escherichia coli [18])?
Its MIC is 2 µg/mL (≈ 3.19 µM).

What about the “Selectivity Index” value (Pseudomonas aeruginosa [19]) of the same compound?
The value was 1.

And the “Selectivity Index” value (Escherichia coli [20])?
Its value is 4.

And the MIC (Klebsiella pneumoniae [21])?
The MIC was 0.125 µg/mL.

What about the MIC (Pseudomonas aeruginosa [22]) of the same compound?
The MIC was 32 µg/mL.

And the MIC (Escherichia coli [23])?
Its MIC is 8 µg/mL (≈ 12.8 µM).

What about the “Selectivity Index” value (Klebsiella pneumoniae [24]) of the same compound?
The value was 4.

What about the “Selectivity Index” value (Klebsiella pneumoniae [25]) of the same compound?
Its value is 8.

What about the MIC (Pseudomonas aeruginosa [26]) of the same compound?
The MIC was 32 µg/mL.

What about the “Selectivity Index” value (Klebsiella pneumoniae [27]) of the same compound?
Its value is 4.

What about the MIC (Klebsiella pneumoniae [28]) of the same compound?
Its MIC is 0.5 µg/mL (≈ 0.798 µM).

What about the MIC (Pseudomonas aeruginosa [29]) of the same compound?
Its MIC is 32 µg/mL (≈ 51.1 µM).

What about the MIC (Klebsiella pneumoniae [30]) of the same compound?
The MIC was 2 µg/mL (≈ 3.19 µM).

And the MIC (Pseudomonas aeruginosa [31])?
The MIC was 32 µg/mL (≈ 51.1 µM).

And the MIC (Escherichia coli [32])?
Its MIC is 4 µg/mL.

And the “Selectivity Index” value (Klebsiella pneumoniae [33])?
The value was 16.

What about the “Selectivity Index” value (Escherichia coli [34]) of the same compound?
Its value is 2.

And the MIC (Escherichia coli [35])?
The MIC was 2 µg/mL.

And the MIC (Pseudomonas aeruginosa [36])?
Its MIC is 32 µg/mL (≈ 51.1 µM).

And the “Selectivity Index” value (Escherichia coli [37])?
The value was 2.

What about the “Selectivity Index” value (Pseudomonas aeruginosa [38]) of the same compound?
Its value is 1.

What about the “Selectivity Index” value (Pseudomonas aeruginosa [39]) of the same compound?
The value was greater than 2.

And the “Selectivity Index” value (Klebsiella pneumoniae [40])?
Its value is 4.

What about the “Selectivity Index” value (Escherichia coli [41]) of the same compound?
Its value is 4.

And the MIC (Klebsiella pneumoniae [42])?
Its MIC is 0.25 µg/mL.

What about the MIC (Escherichia coli [43]) of the same compound?
The MIC was 8 µg/mL (≈ 12.8 µM).

And the “Selectivity Index” value (Escherichia coli [44])?
The value was 1.

What about the MIC (Escherichia coli [45]) of the same compound?
The MIC was 2 µg/mL.
